Measurements: article PMC12705676 (Scientific Reports, 2025)
Entries after “also recorded” stand apart in the source; their conditions may differ. Read-outs that look alike come from different tables or passages of the source.

Legend:
Hemolysis assay = format: cell-based, human; conditions: human, washed human red blood cells, Hemolysis (%), 30 min, 37 °C
Procedure, shortened: (§1)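 Donor blood was collected in EDTA. RBCs were pelleted at 500 × g for 10 min, washed three times in PBS and resuspended in PBS. Cells were exposed to test compound at 10–300 µg/mL for 30 min at 37 °C with gentle agitation, then spun at 1000 × g for 5 min; supernatant hemoglobin was read at 540 nm. Deionized water defined 100% and PBS 0% hemolysis. Triplicate, three independent repeats.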

human erythrocytes = assay: Hemolysis assay; format: cell-based; conditions: for Hemolysis, result in words: 10–300 µg/mL; for Hemolysis (%): 30 min, 37 °C
Procedure, shortened: as §1

[1] = tested on: HT-29 (human colorectal adenocarcinoma); assay: SRB cytotoxicity assay, HT-29 cells; format: cell-based; conditions: for IC50: read-out: IC50 HT-29; for Selectivity index (SI) HT-29: IC50 in GES-1 / IC50 in HT-29
Procedure, shortened: (§2)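 Cells plated at 3 × 10³ per well and left 24 h to attach at 37 °C, 5% CO₂. Test compound at 0–100 µM from ethanol stocks (1% final ethanol) for 72 h. Fixation in TCA (10% final), staining with 0.1% SRB, dye solubilized in 10 mM Tris, A540. Viability relative to 1% ethanol vehicle. IC50 from a four-parameter logistic fit with 95% CI; triplicate, three independent runs, mean ± SD. SI = IC50 in GES-1 divided by IC50 in the cancer line.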

[2] = tested on: PC-3 (human prostate cancer); assay: SRB cytotoxicity assay, PC-3 cells; format: cell-based; conditions: for IC50: read-out: IC50 PC-3; for Selectivity index (SI) PC-3: IC50 in GES-1 / IC50 in PC-3
Procedure, shortened: as §2

[3] = tested on: mitochondrial membrane permeability of cancer cell line; assay: Mitochondrial membrane permeability by flow cytometry; format: cell-based, human; conditions: 48 h, Rhodamine 123, flow cytometry
[4] = ABTS radical scavenging assay; format: biochemical; conditions: concentration to scavenge 50% of radicals, mean ± SD; for IC50: read-out: ABTS IC50
Procedure, shortened: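 ABTS radical cation generated by reacting ABTS with potassium persulfate, then diluted to an absorbance of about 0.700 at 732 nm. Test compound at several concentrations was mixed with the ABTS⁺ solution and the fall in absorbance recorded. Percent scavenging was calculated against a solvent control, with ascorbic acid as reference antioxidant. Three independent experiments in triplicate, mean ± SD.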

[5] = tested on: AGS (human gastric adenocarcinoma); assay: SRB cytotoxicity assay, AGS cells; format: cell-based; conditions: for IC50: read-out: IC50 AGS; for Selectivity index (SI) AGS: IC50 in GES-1 / IC50 in AGS
Procedure, shortened: as §2

[6] = DPPH radical scavenging assay; format: biochemical; conditions: concentration to scavenge 50% of radicals, 15 min, mean ± SD
Procedure, shortened: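 Test compound solutions (5–400 µg/mL, concentration before mixing) were added to 50 µM ethanolic DPPH and kept 15 min at room temperature in the dark, then read at 517 nm. A blank with solvent in place of compound served as control. IC50 came from linear regression of % scavenging against concentration. Three independent experiments in triplicate, mean ± SD.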

[7] = tested on: GES-1 (healthy gastric epithelial cells); assay: SRB cytotoxicity assay, GES-1 non-tumor cells; format: cell-based, human; conditions: read-out: IC50 GES-1, 72 h treatment, mean ± SD

| Structure (SMILES) | hemolysis at 30 min, 10 µg/mL (Hemolysis assay) [%] | hemolysis at 30 min, 25 µg/mL (Hemolysis assay) [%] | hemolysis at 30 min, 50 µg/mL (Hemolysis assay) [%] | hemolysis at 30 min, 100 µg/mL (Hemolysis assay) [%] | hemolysis at 30 min, 200 µg/mL (Hemolysis assay) [%] | hemolysis at 30 min, 300 µg/mL (Hemolysis assay) [%] | Hemolysis, result in words (human erythrocytes) | IC50 ([1]; Homo sapiens, HT-29, 72 h) [µM] | IC50 ([2]; Homo sapiens, PC-3, 72 h) [µM] | Effect on mitochondrial membrane potential [3] | IC50 [4] [µM] | IC50 ([5]; Homo sapiens, AGS, 72 h) [µM] | Selectivity index (SI) AGS [5] | Selectivity index (SI) HT-29 [1] | Selectivity index (SI) PC-3 [2] | Hemolysis (%) (human erythrocytes; 10 µg/mL) | Hemolysis (%) (human erythrocytes; 25 µg/mL) | Hemolysis (%) (human erythrocytes; 50 µg/mL) | Hemolysis (%) (human erythrocytes; 100 µg/mL) | DPPH IC50 [6] | further results |
| --- | --- | --- | --- | --- | --- | --- | --- | --- | --- | --- | --- | --- | --- | --- | --- | --- | --- | --- | --- | --- | --- |
| CC1(C)C2CC[C@]1(C)C(=O)/C2=C/c1ccco1 [Compound 3, (1S,3E)-3-[(furan-2-yl)methylidene]-1,7,7-trimethylbicyclo[2.2.1]heptan-2-one] | 6.75 | 8.31 | 17.9 | 23.6 | 28.2 | 35.3 | concentration dependent increase in hemolysis | > 100 | > 100 | loss of the mitochondrial membrane potential | 953 ± 1.5 | 99.9 ± 0.2 | 1.85 | – | – | – | – | – | – | – | – |
| CC1(C)C2CC[C@]1(C)C(=O)/C2=C/c1cc2ccccc2o1 [Compound 9, (1S,3E)-3-[(1-benzofuran-2-yl)methylidene]-1,7,7-trimethylbicyclo[2.2.1]heptan-2-one] | 2.01 | 3.31 | 6.36 | 8.05 | 12.9 | 13.4 | – | 76.3 ± 0.2 | 97 ± 0.2 | loss of the mitochondrial membrane potential | 954.7 ± 2.7 | 31.8 ± 0.4 | 7.0 | 3.0 | 2.3 | – | – | – | – | – | – |
| CC12CCC(CC1=O)C2(C)C (stereo not drawn) [Compound 1, camphor, reference compound] | – | – | – | – | 9.67 | 10.1 | – | > 100 | > 100 | – | > 2630 | > 100 | – | – | – | 0 | 0.06 | 3.11 | 4.80 | inactive | ABTS IC50 [4]: inactive |
| CC1(C)C2CC[C@@]1(C)C(=O)/C2=C/c1ccco1 [Compound 4, (1R,3E)-3-[(furan-2-yl)methylidene]-1,7,7-trimethylbicyclo[2.2.1]heptan-2-one] | 15.7 | 18.2 | 20.1 | 31.8 | 41.5 | 49.7 | concentration dependent increase in hemolysis; also recorded: significant hemolysis | > 100 | > 100 | – | 1004 ± 2 | > 100 | – | – | – | – | – | – | – | – | – |
| CC1(C)C2CC[C@]1(C)C(=O)/C2=C/c1cccs1 [Compound 5, (1S,3E)-1,7,7-trimethyl-3-[(thiophen-2-yl)methylidene]bicyclo[2.2.1]heptan-2-one] | 0 | 0 | 1.1 | 3.11 | 7.4 | 13.8 | – | 87.5 ± 0.5 | 63.57 ± 0.6 | loss of the mitochondrial membrane potential | 1301 ± 2.4 | 43.2 ± 0.3 | 4.2 | 2.1 | 3.0 | – | – | – | – | – | – |
| CC12CCC(CC1=O)C2(C)C (stereo not drawn) [Compound 2, camphor, reference compound] | – | – | – | – | – | – | concentration dependent increase in hemolysis | – | – | – | > 2630 | – | – | – | – | 5.25 | 6.55 | 9.61 | 11.29 | inactive | Hemolysis (%) (human erythrocytes; 200 µg/mL): 16.16%; Hemolysis (%) (human erythrocytes; 300 µg/mL): 16.62%; IC50 ([1]; SRB, 72 h treatment, mean ± SD): > 100 µM; IC50 ([2]; SRB, 72 h treatment, mean ± SD): > 100 µM; IC50 [7]: 322.7 ± 1.7 µM; ABTS IC50 [4]: inactive; IC50 ([5]; SRB, 72 h treatment, mean ± SD): > 100 µM |
